# Published values gathered from unrelated publications.
# Protocols differ between the studies behind these lines.
# BRD4 BD1: Bromodomain-containing protein 4, BD1 (BRD4, Homo sapiens, UniProt O60885)
# BRD4 BD2: Bromodomain-containing protein 4, BD2 (BRD4, Homo sapiens, UniProt O60885)
SMILES,target,effect on,method,tested at,measurement,result
COc1cc(C(=O)N2CCC(N3CCN(C)CC3)CC2)ccc1Nc1ncc2c(n1)N(C)c1ccccc1C(=O)N2C,BRD4 BD1,thermal stability,DSF,10 µM,ΔTm,2.1 °C
CN(C)CCN1CCN(c2nc(NCc3cccc(Cl)c3)c3cc(-c4ccc(=O)n(C)c4)ccc3n2)CC1,BRD4 BD2,thermal stability,DSF,250 µM,ΔTm,11 °C
Cc1cnc(Nc2ccc(OCCN3CCCC3)cc2)nc1Nc1cccc(S(=O)(=O)NC(C)(C)C)c1,BRD4 BD1,thermal stability,DSF,10 µM,ΔTm,3.8 °C
Cn1cc(C(=O)Nc2cccc(C(=O)O)c2)ccc1=O,BRD4 BD1,thermal stability,DSF,100 µM,ΔTm,0.9 °C
NS(=O)(=O)c1ccc(Nc2nc(-c3ccc(F)cc3)c3ccccc3n2)cc1,BRD4 BD2,binding,competition with immobilised ligand,1 µM,remaining binding,4%
CC(C)[C@@H]1NC(=O)[C@@H]2CCCN2C(=O)[C@H](Cc2ccccc2)NC(=O)CSC[C@@H](C(=O)N[C@@H](Cc2ccc(O)cc2)C(N)=O)NC(=O)[C@H](Cc2c[nH]c3ccccc23)NC(=O)[C@H](CCCCN)NC(=O)[C@H](Cc2ccccc2)N(C)C(=O)[C@H](Cc2ccccc2)NC1=O,BRD4 BD1,thermal stability,DSF,100 µM,ΔTm,-0.52 °C
C[S+]([O-])c1ccc(-c2nc(-c3ccncc3)c(-c3ccc(F)cc3)[nH]2)cc1 (stereo not drawn),BRD4 BD1,thermal stability,DSF,10 µM,ΔTm,1.32 °C
CC(C)(C)c1cc(NC(=O)Nc2ccc(-c3cn4c(n3)sc3cc(OCCN5CCOCC5)ccc34)cc2)no1,BRD4 BD1,thermal stability,DSF,100 µM,ΔTm,< 1 °C
Cc1cc2c(NC(=O)c3cccc(C(=O)O)c3)cccc2nn1,BRD4 BD1,thermal stability,DSF,100 µM,ΔTm,1.4 °C
